Screens as filed in PubChem BioAssay.
An excerpt weighted towards active compounds, which were near 3.3% of everything screened.
ABCB6 inh MLPCN – human ABCB6 transporter inhibition | Q9NP58 | K562-ABCB6 porphyrin accumulation, flow cytometry, 1 h; stronger effect = lower value | fluorescence ratio to DMSO, % at 10 µM | 0.19% of 360,000 active | AID 602162;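 active = fluorescence ratio to DMSO below 75%, the collection mean minus 3 SD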;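 note: signal is porphyrin accumulated inside mitochondria; 100% equals median channel fluorescence of DMSO control wells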
Target sequence (Q9NP58 whole entry, looked up): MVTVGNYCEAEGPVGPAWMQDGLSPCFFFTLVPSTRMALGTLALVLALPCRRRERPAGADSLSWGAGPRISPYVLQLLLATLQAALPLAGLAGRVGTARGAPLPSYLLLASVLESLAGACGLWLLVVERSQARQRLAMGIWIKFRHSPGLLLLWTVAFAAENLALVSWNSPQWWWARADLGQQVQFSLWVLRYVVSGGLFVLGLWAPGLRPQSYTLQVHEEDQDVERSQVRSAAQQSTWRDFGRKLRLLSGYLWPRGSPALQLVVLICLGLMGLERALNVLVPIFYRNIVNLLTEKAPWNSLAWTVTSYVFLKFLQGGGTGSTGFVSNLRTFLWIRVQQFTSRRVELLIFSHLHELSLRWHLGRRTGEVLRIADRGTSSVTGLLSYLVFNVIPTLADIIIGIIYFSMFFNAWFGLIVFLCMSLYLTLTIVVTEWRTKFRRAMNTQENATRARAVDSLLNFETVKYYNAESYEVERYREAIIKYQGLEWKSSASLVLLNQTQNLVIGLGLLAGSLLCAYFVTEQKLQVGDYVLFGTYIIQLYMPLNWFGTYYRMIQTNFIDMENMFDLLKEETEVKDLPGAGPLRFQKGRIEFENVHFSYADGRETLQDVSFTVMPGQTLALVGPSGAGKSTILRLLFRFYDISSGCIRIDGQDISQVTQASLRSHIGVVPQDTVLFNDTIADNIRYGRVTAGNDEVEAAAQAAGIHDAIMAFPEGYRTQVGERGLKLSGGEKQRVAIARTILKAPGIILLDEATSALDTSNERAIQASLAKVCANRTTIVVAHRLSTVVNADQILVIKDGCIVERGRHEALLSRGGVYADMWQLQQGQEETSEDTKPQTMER
STAT3 act-1 – STAT3 signaling activation; U3A cells, IL-6 STAT3-luciferase reporter, luminescence; 100% = signal with IL-6 EC80 alone; activation (% of control), % at 5.6 µM; 0.91% of 190,000 active; AID 871;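 active = activation above the screen-wide mean of compound activation plus 3 SD, cut at about 130% in these data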;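 note: 0% = background luminescence of wells with medium and substrate only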
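Assay system – human STAT1-deficient U3A cells with stable STAT3-luciferase reporter · Also added – IL-6 (33 ng/mL) · Schedule – compound 1 h, then IL-6 6 h at 37 °C · Technique – reporter luminescence signal · Evaluation – % activation versus median of IL-6-stimulated wells · Benchmarks – IL-6-only wells as 100% reference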
AHR activator – activates the human aryl hydrocarbon receptor; 2.5% of 320,000 active; P35869; AHR-responsive luciferase reporter cells, luminescence; activation, % at 5 µM; in the data active = activation above about 47%;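 note: 0% = vehicle wells and 100% = reference agonist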
GAA850 FXN act – frataxin GAA850 promoter activation; HEK293 lucGAA850 FXN promoter luciferase reporter, 24 h; percent of 10 µM SAHA response; activation, % at 6 µM; 0.56% of 360,000 active; AID 540364;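 active = activation above the average of all compounds screened plus 3 SD, cutoff fixed separately per campaign, cut at about 7.5% in these data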;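 note: 0% = DMSO wells and 100% = 10 µM SAHA wells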
STAT3 act-2 – confirmation of STAT3 signaling activators. 64% of 1,200 active. AID 1267. U3A STAT3-luciferase reporter, IL-6 potentiation, luminescence; U3A cells lack STAT1; 100 means same as IL-6 alone. shares compounds with STAT3 act-1. potentiation (% of control), % at 5.7 µM;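 active = percent activation of the STAT3 luciferase reporter above a set limit taken from the earlier primary screen, cut at about 130% in these data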;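 note: 0% = background signal of medium plus substrate and 100% = median of IL-6 with DMSO wells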
NFkB act 2 – counter-screen for STAT3 activators: NF-kappaB activation; shares compounds with STAT3 act-1; activation (% of control), % at 5.7 µM; 11% of 1,200 active; human cells, NF-kappaB reporter activation; in the data active = activation above about 120%;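 note: reporter induced by TNF-alpha stimulation; 100% = median of stimulated DMSO wells and 0% = no signal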
STAT1 act STAT3c – counter-screen for STAT3 activators: STAT1 activation; NIH 3T3 STAT1-luciferase reporter, IFN-gamma, luminescence; AID 1318; 13% of 1,200 active; shares compounds with STAT3 act-1; activation (% of control), % at 5.7 µM;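 active = activation above the solvent-only control well mean plus 3 SD, set per screening run, cut at about 120% in these data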;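 note: 100% = IFN-gamma with DMSO median signal so 100% means no change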
AHR act cf – confirmation of human aryl hydrocarbon receptor activators | human cells, AHR-responsive luciferase reporter, luminescence | shares compounds with AHR activator | 87% of 2,300 active | activation, % at 9 µM | AID 2845; in the data active = activation above about 49%;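 note: HepG2 hepatoma cells carrying a DRE-driven firefly luciferase reporter; 0% = vehicle wells and 100% = reference agonist wells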
PXR act counter – counter-screen for AHR activators: human PXR activators | shares compounds with AHR activator | cell-based PXR reporter, luciferase luminescence | activation, % at 11.6 µM | 88% of 2,300 active; in the data active = activation above about 11%;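 note: human hepatoma DPX-2 cells expressing full-length human PXR; 0% = DMSO and 100% = reference agonist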
* hit, by the source's call; . = not tested or not shown.

SMILES | ABCB6 inh MLPCN | STAT3 act-1 | AHR activator | GAA850 FXN act | STAT3 act-2 | NFkB act 2 | STAT1 act STAT3c | others
O=C1CCC(C(=O)OCC(=O)N2N=C3/C(=C\c4ccccc4)CCCC3C2c2ccccc2)N1 (stereo not drawn) | 97.0 | . | . | 0.3 | . | . | .
Cc1ccc(-n2nc(C)c3c2OC(N)=C(C#N)C3c2cccs2)cc1 (stereo not drawn) | 97.0 | 142.5* | 68.0* | -3.3 | 156.9* | 109.6 | 94.1
O=C1NC2=C(CCc3ccccc32)C(c2ccccc2)N1 (stereo not drawn) | 95.0 | 147.7* | 82.5* | -0.5 | 101.1 | 100.2 | 97.9 | AHR act cf=14.5;PXR act counter=21.6*
Cc1cccc2cc3c(NC(=O)c4ccccn4)nn(C)c3nc12 | 106.0 | 156.2* | 48.8* | 0.7 | 140.0* | 107.3 | 90.7
C=CCn1c(SC)nc2sc3c(c2c1=O)CCc1ccccc1-3 | 99.0 | 115.4 | 27.2 | 3.3 | . | . | .
Cc1ccc(-n2[nH]c(C)c(/C=C3/C=Nc4ccccc43)c2=O)cc1C | 94.0 | 149.1* | 60.4* | 2.9 | 137.6* | 109.3 | 110.9
CCCc1nnc(N2C(=O)c3cccc4cccc(c34)C2=O)s1 | 93.0 | 159.9* | 73.3* | 1.4 | 145.7* | 101.1 | 90.2
Cc1nc(NC(=S)NC(=O)c2cccs2)ccc1Br | 98.0 | 148.1* | 71.5* | 5.5 | 173.2* | 109.9 | 114.3
Clc1cccc(Cl)c1Cn1cnc2c(N3CCCCCC3)ncnc21 | 94.0 | 138.1* | 1.4 | -5.5 | 138.8* | 104.7 | 103.4
Cc1nc2ccccn2c1C(=O)N/N=C/c1ccccc1 | 91.0 | . | 17.3 | 1.0 | . | . | .
N#C/C(=C\Nc1ccccc1O)c1nc2ccccc2o1 | 100.0 | 165.3* | 34.0 | 4.9 | 183.5* | 108.5 | 105.8
c1ccc2c(c1)[nH]c1c(N3CCOCC3)ncnc12 | 100.0 | 139.8* | 36.5 | 3.6 | 134.0* | 94.1 | 72.9
Cc1cc(-c2sccc2Br)nc(-n2cccc2)n1 | 105.0 | 139.3* | . | 0.8 | 149.7* | 107.3 | 93.1
CCc1cccc(NC(=O)CCc2c(C)nn(-c3ccc(N4CCOCC4)nn3)c2C)c1 | 98.0 | . | 12.2 | 3.8 | . | . | .
CCS(=O)(=O)N1CCN(Cc2c[nH]c3ccccc23)CC1 | 96.0 | 141.5* | 9.8 | -1.0 | 141.7* | 100.1 | 88.7
O=C(c1ccc2ccccc2n1)N1CCN(c2ccccc2O)CC1 | 97.0 | 157.3* | 91.8* | 3.2 | 157.6* | 103.2 | 101.7 | AHR act cf=106.5*;PXR act counter=40.3*
O=C(NCc1cccnc1)C1CCN(S(=O)(=O)c2cc(Cl)ccc2Cl)CC1 | 93.0 | . | -0.7 | -0.2 | . | . | .
COc1ccc(OC)c(N=C2SCCCN2C(=O)c2ccc(N3C(=O)CCC3=O)cc2)c1 | . | . | -0.6 | . | . | . | .
O=C(NCc1ccc(F)cc1)c1cc(C2CCCN(C(=O)c3ccc4ccccc4c3)C2)on1 (stereo not drawn) | 97.0 | . | . | -2.6 | . | . | .
CC(C)CC1c2[nH]c3ccccc3c2CCN1C(=O)CCC(=O)N(C)C (stereo not drawn) | 100.0 | 144.5* | 12.9 | 1.2 | 150.1* | 106.8 | 97.6
Cc1ccc(-n2c(=S)[nH]c3c(oc4ccccc43)c2=O)cc1C | 94.0 | 98.7 | 13.7 | 0.5 | . | . | .
COc1cc(/C=N/NC(=S)NC(C)C)ccc1OCC(=O)Nc1c(C)cc(C)cc1C | 95.0 | 146.9* | 20.1 | 0.8 | 137.5* | 98.8 | 101.7
COC(=O)c1nn(-c2ccc(OC)cc2)c(=O)cc1O | 99.0 | 98.5 | -0.7 | 4.6 | . | . | .
COc1ccc(C(=O)NC(=S)NCc2cccnc2)cc1OC | 99.0 | 103.7 | 38.7 | -1.6 | . | . | .
Cc1cccc(N2C(=O)N3[C@H](c4ccc(F)cc4)[C@@H]4C(=O)N(C5CCCCC5)C(=O)[C@@H]4[C@]3(Cc3ccc(Cl)cc3)C2=O)c1 | 97.0 | . | 0.0 | 4.7 | . | . | .
Cc1ccc(OCC(=O)c2c(N)n(C)c(=O)n(C)c2=O)c([N+](=O)[O-])n1 | 94.0 | . | 5.0 | -0.6 | . | . | .
